# Assay outcomes deposited in PubChem by The Scripps Research Institute Molecular Screening Center.
# Compounds with a hit are over-represented: about 1.8% of the library has one in this group of screens.
# GALR2 antag: blocks the human galanin receptor 2 | O43603 | GALR2-expressing cells, antagonist mode | inhibition, % at 4 µM | 140,000 tested, 0.39% active | AID 828; in the data active means inhibition above about 27%;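 further: cells stimulated with galanin 1-16 at roughly its EC80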
# Target sequence (O43603 whole entry, looked up): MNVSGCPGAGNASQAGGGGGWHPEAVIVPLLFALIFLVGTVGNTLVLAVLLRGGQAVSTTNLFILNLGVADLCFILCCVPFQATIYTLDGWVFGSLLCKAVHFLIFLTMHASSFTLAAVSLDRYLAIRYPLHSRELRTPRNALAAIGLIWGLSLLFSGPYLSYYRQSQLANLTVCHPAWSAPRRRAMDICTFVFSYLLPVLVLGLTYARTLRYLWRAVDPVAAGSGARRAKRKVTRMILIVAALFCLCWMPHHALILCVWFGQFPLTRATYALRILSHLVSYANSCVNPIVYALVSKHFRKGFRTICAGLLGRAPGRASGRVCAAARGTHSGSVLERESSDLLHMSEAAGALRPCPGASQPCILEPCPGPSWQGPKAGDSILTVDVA
# S1P2 antag: antagonists of human S1P2 receptor. O95136. cell-based S1P2 antagonist assay, inhibition at 5 uM. inhibition, % at 5 µM. 97,000 tested, 0.21% active; in the data active means inhibition above about 45%;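 further: CRE beta-lactamase reporter cells expressing human S1P2 stimulated with S1P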
# S1P2 ag: S1P2 (human) receptor agonism. O95136. S1P2-expressing cell line, agonist reporter read-out. activation, % at 4.5 µM. 97,000 tested, 0.46% active; in the data active means activation above about 16%
# GALR2 ag: GALR2 (human) receptor agonism | O43603 | GALR2-expressing cells, agonist activation read-out | activation, % (concentration not given with the values) | 140,000 tested, 0.48% active; in the data active means activation above about 5%, passing the limit was not always enough
# Rev-RRE block: inhibitors of HIV-1 Rev-RRE RNA interaction. P05866. Rev peptide-RRE RNA binding, FRET. inhibition, % at 8 µM. 97,000 tested, 0.79% active;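 active means inhibition above the screen-wide mean plus 3 SD, cut at about 35% in these data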
# Target sequence (P05866 whole entry, looked up): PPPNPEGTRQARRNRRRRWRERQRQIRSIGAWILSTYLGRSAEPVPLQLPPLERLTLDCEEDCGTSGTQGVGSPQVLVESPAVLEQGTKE
#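 Probe or stimulus: fluorescein-Rev peptide as binding partner; assay system: Cy5-tagged RRE RNA duplex with fluorescein-tagged Rev peptide; timing: 5 min compound–RNA preincubation, then 15 min with peptide, 25 °C; medium: HEPES pH 7.5 buffer with KCl, MgCl2, NaCl and EDTA; signal: fluorescein-to-Cy5 FRET, 480 nm excitation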
# EphB4 antag: antagonists of human EphB4-ephrin-B2 interaction. 97,000 tested, 0.15% active. EphB4 LBD / TNYL-RAW-Alexa532 peptide, fluorescence polarization. inhibition, % at 7 µM;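 active means inhibition above the screen-wide mean inhibition plus 3 SD, cut at about 15% in these data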
# Numbers stand for hits; – = inactive; · = no result shown; [ ] = dose if it differs, or a comment.
SMILES,GALR2 antag,S1P2 antag,S1P2 ag,GALR2 ag,Rev-RRE block,EphB4 antag
N#CC1=C(N)SC(N)=C(C#N)C1c1c(Cl)cccc1Cl,–,–,–,–,–,–
COC(=O)C1=C(N)Oc2cc(N(C)C)ccc2C1c1ccccc1OC (centres undefined),–,–,–,–,37,–
COC(=O)CSC1=C(C#N)C(c2ccc(C)cc2)C2=C(CCCC2=O)N1 (centres undefined),–,–,–,–,–,16.1
N#CC1=C(N)SC(N)=C(C#N)C1c1cccc(Oc2ccccc2)c1,–,–,–,–,80.1,–
O=C(CSc1n[nH]c(=O)[nH]c1=O)N/N=C/c1ccccc1,–,·,·,–,·,·
CC1CN(C(=O)c2ccc(N3CCCCC3)c([N+](=O)[O-])c2)CC(C)O1 (centres undefined),–,·,·,–,·,·
COc1ccc(OC)c(NC(=O)C2CCCN(S(=O)(=O)c3cccc4nsnc34)C2)c1 (centres undefined),–,–,–,–,–,–
O=C(CSc1ccccc1)N(c1ccc(Br)cc1)c1nccs1,–,·,·,–,·,·
COCCn1nnnc1CN1CCN2CCCC2C1 (centres undefined),–,–,43.5,–,–,–
O=C1Nc2ccc(Cl)cc2/C1=C/C1CC=CCC1 (centres undefined),–,·,·,5.0,·,·
C=CCOC(=O)C1=C(C)NC(C)=C(C(=O)OCC=C)C1c1cn(-c2ccccc2)nc1-c1ccco1,–,·,·,5.1,·,·
CCC(C)c1ccccc1NC(=O)CN1CCN(C/C=C/c2ccccc2)CC1 (centres undefined),–,·,·,–,·,·
Cc1noc(/C=C/c2ccc(-c3ccccc3Cl)o2)c1[N+](=O)[O-],–,–,–,–,103.5[fluorescence artefact?],–
COc1ccc(C2C=C(c3ccc(Br)cc3)Nc3nc(N4C(=O)CCC4=O)nn32)cc1 (centres undefined),–,–,–,–,113.4[fluorescence artefact?],–
COCCn1c(=N)c(C(=O)NCCc2ccccc2)cc2c(=O)n3cccc(C)c3nc21,–,–,–,–,–,–
NC(=O)c1ccc(NC(=O)COC(=O)c2c3c(nc4ccccc24)/C(=C\c2cccs2)CCC3)cc1,–,·,·,–,·,·
Nc1ccc(O)cc1C(=O)OCC(=O)c1ccc(C2CCCCC2)cc1,–,·,·,6.3,·,·
CN1C=CC2=C(C#N)C(N)C(C#N)(C#N)[C@H](c3ccccc3)[C@H]2C1 (some centres undefined),–,–,–,–,59.6,–
Cc1ccc(N=Cc2cccc(O)c2O)c(C)c1,–,–,–,–,–,–
CC1(C)CC(=O)C2=C(C1)OC1=C(C(=O)CC(C)(C)C1)C2c1ccc(O)cc1O,–,–,–,–,94[fluorescence artefact?],–
O=C([C@H](O)c1ccccc1)N1CCC[C@H]1CO,–,·,·,–,·,·
O=S1(=O)C=C(Sc2nnc(-c3ccccc3)o2)c2ccccc21,87.7,·,·,–,·,·
Cc1cccc(NC(=S)NCc2ccco2)c1C,–,·,·,–,·,·
Cc1cccn2c(=O)c3cc(C(=O)NCCN4CCOCC4)c(=N)n(CCc4ccccc4)c3nc12,–,–,39,7.9,–,–
CN1/C(=C\C(=O)c2cncc(Br)c2)C(C)(C)c2ccccc21,–,·,·,–,·,·
SMILES,GALR2 antag,S1P2 antag,S1P2 ag,GALR2 ag,Rev-RRE block,EphB4 antag
CN1CC=C2C(C#N)=C(N)C(C#N)(C#N)C(c3ccsc3)C2C1 (centres undefined),–,–,–,–,56,–
COc1nc(C)nc(NC(=O)NS(=O)(=O)c2ccc(C)cc2)n1,–,–,25.8,–,–,–
O=C(O)C1CC=CCC1C(=O)N1CCN(c2nc(-c3ccccc3)c3ccccc3n2)CC1 (centres undefined),–,–,21.1,–,–,–
CCc1c(C)sc(NC(=O)c2cc(C)no2)c1C#N,–,–,–,–,–,–
COC(=O)c1ccc(C)c(-n2c(C)cc(C=O)c2C)c1,–,·,·,–,·,·
O=C(Nc1nc2n(n1)C(c1ccc(Cl)cc1)CC(c1ccc(Cl)cc1)N2)c1ccco1 (centres undefined),–,–,–,–,–,21
COc1ccc(C(C)NC(=O)c2ccccc2)cc1 (centres undefined),–,–,–,–,–,16.0
CC(=O)N/N=C/c1ccc(OCCOc2ccc(Br)cc2)cc1,–,·,·,–,·,·
O=C1CCC(=O)N1c1nc2n(n1)C(c1ccccc1)C=C(c1ccc(Br)cc1)N2 (centres undefined),–,–,–,–,84.5[fluorescence artefact?],–
Cc1cccc(C)c1N/C=C/c1onc(C)c1[N+](=O)[O-],–,–,–,–,–,–
Nc1ccc2c(c1)sc1ccccc12,–,·,·,–,·,·
COc1ccc(/C=N/NC(=O)C[n+]2ccccc2)c(OC)c1OC,–,·,·,–,·,·
CN1CC=C2C(C#N)=C(N)C(C#N)(C#N)[C@H](c3cccs3)[C@H]2C1,–,–,–,–,58,–
CC1=CC(c2ccc(Cl)cc2)n2nc(NC(=O)c3ccccc3)nc2N1 (centres undefined),–,–,–,–,–,–
CCCOc1ccc(Cn2c(=O)oc3ccc(C)cc32)cc1OC,–,–,29.1,–,–,–
Nc1ccc(-c2nc3ccc(-c4nc5ccccc5o4)cc3[nH]2)cc1,–,–,–,6.4,–,–
CC(C)(C)NC(=O)C(c1ccco1)N(C(=O)Cn1nnc(-c2ccc(F)cc2)n1)c1ccccc1F (centres undefined),–,–,18.6,–,–,–
Cc1cc(N/N=C/c2cccc(Cl)c2)nc(NCc2ccccc2)n1,–,·,·,–,·,·
CCOC(=O)N1CC=C2C(C#N)=C(N)C(C#N)(C#N)[C@H](c3ccsc3)[C@H]2C1,–,–,–,–,–,–
CC(C)(C)NC(=O)C(c1ccco1)N(C(=O)Cn1nnc(-c2ccc(F)cc2)n1)c1ccccc1 (centres undefined),–,–,–,–,–,–
Cc1ccc(CNc2ccc3c(c2)OCO3)c(C)c1,–,–,–,–,90.3[fluorescence artefact?],–
Cc1ccc(C2C(C(N)=S)=C(N)OC3=C2C(=O)CC(C)(C)C3)cc1 (centres undefined),–,·,·,–,·,·
Cc1ccnc(NC(=O)c2sc3ccccc3c2Cl)c1,–,·,·,–,·,·
CCC(=O)Nc1nc2n(n1)C(c1ccc(OC)cc1)C=C(c1ccccc1)N2 (centres undefined),–,–,–,–,45,–
Cc1ccc(S(=O)(=O)Oc2ccc(C3C4=C(CCCC4=O)N(CCC(=O)O)C4=C3C(=O)CCC4)cc2Cl)cc1,–,·,·,6.6,·,·
SMILES,GALR2 antag,S1P2 antag,S1P2 ag,GALR2 ag,Rev-RRE block,EphB4 antag
CCC1=Nc2cc(C(=O)NCCCOC)ccc2Sc2ccccc21,–,–,–,–,–,–
COc1ccc(Cl)c(Cn2c(NCc3ccco3)nc3c2c(=O)n(C)c(=O)n3C)c1,–,–,–,–,–,–
Cc1cc(C(=O)CSc2nnc(Nc3ccccc3F)s2)c(C)n1CC1CCCO1 (centres undefined),–,–,–,–,–,15.5
O=C1C=C(NCc2ccccc2)CCC1,–,·,·,–,·,·
CCCCNC(=O)c1cc2c(=O)n3cccc(C)c3nc2n(Cc2ccccc2)c1=N,–,·,·,7.7,·,·
CSc1cccc(-n2c(C)cc(C(N)=O)c2C)c1,–,–,–,–,–,15.5
